# Published values collected from several papers.
# Compare with care: the assays were run in different laboratories.
# SLC22A8: Organic anion transporter 3 (SLC22A8, Homo sapiens, UniProt Q8TCC7)
# RORC: Nuclear receptor ROR-gamma (RORC, Homo sapiens, UniProt P51449)
# CDC7: Cell division cycle 7-related protein kinase (CDC7, Homo sapiens, UniProt O00311)
# SIRT2: NAD-dependent protein deacetylase sirtuin-2 (SIRT2, Homo sapiens, UniProt Q8IXJ6)
# Maoa: Amine oxidase [flavin-containing] A (Maoa, Rattus norvegicus, UniProt P21396)
# AMY2: Pancreatic alpha-amylase (AMY2, Sus scrofa, UniProt P00690)
# polA: DNA polymerase I, thermostable (polA, Thermus aquaticus, UniProt P19821)
# Chymotrypsinogen A: Chymotrypsinogen A (Bos taurus, UniProt P00766)
target,observed,mode,method,pH,notes,IC50 [nM],Structure (SMILES)
"Prostaglandin E synthase (PTGES, Homo sapiens, UniProt O14684)",enzyme activity,inhibitor,,,,> 10000,C=C(C)[C@@H]1CCC(C)=C[C@H]1c1c(O)cc(CCC)cc1O
SLC22A8,transporter uptake,inhibitor,,,,662,C=C(CC)C(=O)c1ccc(OCC(=O)O)c(Cl)c1Cl
RORC,ligand displacement,,radioligand,,,170,O=S(=O)(c1cccc(C(F)(F)F)c1)N1CCc2ccc(OCc3c(Cl)cccc3C(F)(F)F)cc21
SLC22A8,transporter uptake,inhibitor,,,,27600,CC(C)(C)C(O)/C=C/c1ccc2c(c1)OCO2 (stereo not drawn)
"Beta-glucosidase (GBA2, Homo sapiens, UniProt Q9HCG7)",enzyme activity,inhibitor,,pH 5,lysate,26700,OC[C@@H]1[C@@H](O)[C@H](O)[C@@H](O)[C@@H]2O[C@H]12
CDC7,enzyme activity,inhibitor,,,,1790,Cc1cc(-c2cc3nc([C@@H](N)C(C)C)[nH]c(=O)c3s2)ccn1
RORC,ligand displacement,,radioligand,,,120,O=S(=O)(c1cccc(C(F)(F)F)c1)N1CCc2ccc(OCc3c(F)cccc3Cl)cc21
"Cyclin-dependent kinase 19, with cyclin C (CDK19, Homo sapiens, UniProt Q9BWU1)",ligand displacement,,,,,72,O=C1NCCC12CCN(c1c(Cl)cncc1-c1ccc3cccnc3c1)CC2
SIRT2,enzyme activity,inhibitor,,,,740,CCCCCCCCCCCCCC(=O)NCCCC[C@H](NS(C)(=O)=O)C(=O)N[C@H](C)C(=O)N[C@@H](CCCNC(=N)N)C(N)=O
Maoa,enzyme activity,inhibitor,fluorescence,,,2030,CN1c2ccccc2C(=NN=Cc2cc3ccc(Cl)cc3nc2Cl)CS1(=O)=O
SIRT2,enzyme activity,inhibitor,,,,260,CCCCCCCCCCCCNC(=S)NCCCC[C@H](NC(=O)OCc1ccccc1)C(=O)N[C@@H](Cc1c[nH]c2ccccc12)C(=O)N[C@@H](CC(N)=O)C(N)=O
RORC,ligand displacement,,radioligand,,,350,CC(Oc1ccc2c(c1)N(S(=O)(=O)c1cccc(C(F)(F)F)c1)CC2)c1c(F)cccc1Cl (stereo not drawn)
"Lysine-specific demethylase 4D (KDM4D, Homo sapiens, UniProt Q6B0I6)",enzyme activity,inhibitor,AlphaScreen,,,34000,O=C(O)CNC(=O)C(=O)O
AMY2,enzyme activity,inhibitor,,,,4100,O=C1Nc2ccc([N+](=O)[O-])cc2/C1=N/NS(=O)(=O)c1ccc(Cl)cc1
polA,enzyme activity,inhibitor,,,,> 200000,CCCCCCCC/C=C\CCCCCCCC(=O)Oc1ccc2ccc(=O)oc2c1
RORC,ligand displacement,,radioligand,,,380,CC1Cc2ccc(OCc3c(F)cccc3Cl)cc2N1S(=O)(=O)c1cccc(C(F)(F)F)c1 (stereo not drawn)
SIRT2,enzyme activity,inhibitor,,,,220,CCCCCCCCCCCCNC(=S)NCCCC[C@H](NC(=O)OCc1ccccc1)C(=O)N[C@@H](Cc1c[nH]c2ccccc12)C(=O)N[C@@H](CCCCN)C(N)=O
SLC22A8,transporter uptake,inhibitor,,,,720,O=C(O)c1cc(-c2ccc(F)cc2F)ccc1O
RORC,reporter gene,inverse agonist,luciferase,,,193,C[C@H](CCCOc1cccc(CO)c1)[C@H]1CC[C@H]2[C@@H]3CC=C4C[C@@H](O)CC[C@]4(C)[C@H]3CC[C@]12C
Chymotrypsinogen A,enzyme activity,inhibitor,fluorescence,,,2800,O=c1oc(Cl)c(Cl)c2ccccc12
RORC,ligand displacement,,radioligand,,,250,O=S(=O)(c1cccc(C(F)(F)F)n1)N1CCc2ccc(OCc3c(F)cccc3Cl)cc21
CDC7,enzyme activity,inhibitor,,,,3630,CC(C)[C@H](N)c1nc2cc(-c3cn[nH]n3)sc2c(=O)[nH]1
polA,enzyme activity,inhibitor,,,,> 100000,CC/C=C\C/C=C\C/C=C\C/C=C\C/C=C\CCCC(=O)O
CDC7,enzyme activity,inhibitor,,,,2200,CC(C)[C@H](N)c1nc2cc(-c3ccnc(Cl)c3)sc2c(=O)[nH]1
SIRT2,enzyme activity,inhibitor,,,,30,C=C(NC(=O)[C@H](CCCCNC(=S)NCCCCCCCCCCCC)NS(C)(=O)=O)C(=O)N[C@@H](CCCNC(=N)N)C(N)=O
"Histone lysine demethylase PHF8, PHD (PHF8, Homo sapiens, UniProt Q9UPP1)",cell-free assay,inhibitor,TR-FRET,,,> 100000,CN1CCN(c2ccnc(C(=O)N3CCC[C@H](C(=O)Nc4cccc(-c5ccc6c(c5)C(=O)NC6)c4)C3)c2)CC1
"Tyrosine-protein kinase Fer (FER, Homo sapiens, UniProt P16591)",enzyme activity,inhibitor,,,,14.8,Cc1cnc(-c2ccc(-c3ccc(NC(=O)Nc4c(F)cc(F)cc4F)cc3F)c3c2C(=O)NC3)[nH]1
Maoa,enzyme activity,inhibitor,fluorescence,,,1040,CC(=NN=C1CS(=O)(=O)N(C)c2ccccc21)c1sccc1Cl
AMY2,enzyme activity,inhibitor,,,,12800,O=C1Nc2ccc(Cl)cc2/C1=N/NS(=O)(=O)c1ccc(Br)cc1
SIRT2,enzyme activity,inhibitor,,,,50,CCCCCCCCCCCCNC(=S)NCCCC[C@H](NC(C)=O)C(=O)N[C@@H](C)C(=O)N[C@@H](CCCNC(=N)N)C(N)=O
"Genome polyprotein, protease (Hepatitis C virus genotype 1b, UniProt Q9WMX2)",enzyme activity,inhibitor,fluorescence,,,< 100,O=C1OC[C@H]2OC(O)[C@H](O)[C@@H](O)[C@@H]2OC(=O)c2cc(O)c(O)c(O)c2-c2c(O)c(O)c3oc(=O)c4c(c(O)c(O)c5oc(=O)c2c3c54)-c2c1cc(O)c(O)c2O (mixture of isomers)
"Flap endonuclease 1 (Homo sapiens, UniProt P39748)",enzyme activity,inhibitor,fluorescence,,with preincubation,630,O=C(O)C1=CC(=C(c2ccc(O)c(C(=O)O)c2)c2ccc(O)c(C(=O)O)c2)C=CC1=O
"Tyrosine-protein kinase Fes/Fps (FES, Homo sapiens, UniProt P07332)",enzyme activity,inhibitor,,,,> 500,COc1ccc2c(Oc3ccc4c(C(=O)Nc5ccccc5N)cccc4c3)ccnc2c1
"Protein-arginine deiminase type-3 (PADI3, Homo sapiens, UniProt Q9ULW8)",enzyme activity,inhibitor,,,,26000,CCNC(=O)[C@H](CCCNC(=N)CCl)NC(=O)c1ccccc1
RORC,ligand displacement,,radioligand,,,290,O=S(=O)(c1cncc(C(F)(F)F)c1)N1CCc2ccc(OCc3c(F)cccc3Cl)cc21
"Tyrosine-protein kinase FRK (FRK, Homo sapiens, UniProt P42685)",enzyme activity in cells,inhibitor,ATP luminescence,,,> 100,COc1cc2nccc(Oc3ccc(NC(=O)c4cc5c(n(-c6ccccc6)c4=O)CCCC5=O)nc3)c2cc1OC
"Cyclin-G-associated kinase (GAK, Homo sapiens, UniProt O14976)",enzyme activity,inhibitor,radiometric,,,60,Cc1nccc2c1c(=O)n(C)c1cc(OC[C@@H](N)CC(C)C)c(C#N)cc21
SIRT2,enzyme activity,inhibitor,,,,150,CCCCCCCCCCCCNC(=S)NCCCC[C@H](NC(=O)OCc1ccccc1)C(=O)N[C@@H](Cc1c[nH]c2ccccc12)C(=O)N[C@@H](CCCNC(=N)N)C(N)=O
AMY2,enzyme activity,inhibitor,absorbance,,,23700,COc1cc(C=Cc2cc(-c3ccccc3)nc(O)n2)ccc1O
RORC,ligand displacement,,radioligand,,,340,O=S(=O)(c1cc(Cl)cc(Cl)c1)N1CCc2ccc(OCc3c(F)cccc3Cl)cc21
"Neuromedin-U receptor 1 (Mus musculus, UniProt O55040)",ligand displacement,,radioligand,,,0.38,CC(C)C[C@H](NC(=O)[C@H](Cc1ccccc1)NC(=O)[C@@H](N)Cc1ccc(O)cc1)C(=O)N[C@@H](Cc1ccccc1)C(=O)N[C@@H](CCCNC(=N)N)C(=O)N1CCC[C@H]1C(=O)N[C@@H](CCCNC(=N)N)C(=O)N[C@@H](CC(N)=O)C(N)=O
Chymotrypsinogen A,enzyme activity,inhibitor,fluorescence,,,6000,O=C(Cc1cccs1)N[C@@H]1C(=O)N2C(C(=O)[O-])=C(C[n+]3ccccc3)CS[C@H]12
SLC22A8,transporter uptake,inhibitor,radiometric,,,8400,CCS(=O)(=O)N1CC(CC#N)(n2cc(-c3ncnc4[nH]ccc34)cn2)C1
AMY2,enzyme activity,inhibitor,,,,1300,O=C1Nc2ccc([N+](=O)[O-])cc2/C1=N/NS(=O)(=O)c1cc(Cl)cc(Cl)c1O
RORC,ligand displacement,,radioligand,,,350,COc1cc(Cl)ccc1COc1ccc2c(c1)N(S(=O)(=O)c1cccc(C(F)(F)F)c1)CC2
